Assay results as given in PMC6044410 (Structure (London, England : 1993), 2017).
Several values for one entry are separate records, joined by “and”; a condition that tells them apart may be missing. Equal values may be shown once. Read-outs that look alike come from different tables or passages of the source. Square brackets hold non-standard residues; d marks the D form. Peptide text beside a SMILES is read from it. * marks the point of attachment. FITC = O=C1OC2(c3ccc(O)cc3Oc3cc(O)ccc32)c2ccc(NC(=S)*)cc21; pT = C[C@@H](OP(=O)(O)O)[C@H](N)C(=O)O; pS = N[C@@H](COP(=O)(O)O)C(=O)O

Legend:
[1] = target: GST-hTopBP1 BRCT5 WT (Homo sapiens, UniProt Q92547); assay: Fluorescence polarization binding, GST-hBRCT5 WT
Sequence of GST-hTopBP1 BRCT5 WT (Q92547 641-746): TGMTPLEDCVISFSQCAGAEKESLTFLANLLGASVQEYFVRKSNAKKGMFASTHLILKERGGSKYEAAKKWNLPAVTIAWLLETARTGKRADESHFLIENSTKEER

[2] = target: GST-hBRCT5 M689A (Homo sapiens, UniProt Q92547, M689A); assay: Fluorescence polarization binding, GST-hBRCT5 M689A
Sequence of GST-hBRCT5 M689A (Q92547 641-746 M689A): as the sequence (Q92547 641-746) above, with M49A counted along it

[3] = target: human TopBP1 BRCT5, 641-746 (UniProt Q92547); assay: fluorescence polarization titration; conditions: reference: pSer304 peptide mock-treated without λ phosphatase; sites S304
[4] = target: TopBP1 BRCT4/5, untagged and GST-tagged forms (Homo sapiens, UniProt Q92547); assay: Fluorescence polarization binding, untagged and GST-tagged TopBP1 forms compared
Sequence of TopBP1 BRCT4/5, untagged and GST-tagged forms (Q92547 549-746): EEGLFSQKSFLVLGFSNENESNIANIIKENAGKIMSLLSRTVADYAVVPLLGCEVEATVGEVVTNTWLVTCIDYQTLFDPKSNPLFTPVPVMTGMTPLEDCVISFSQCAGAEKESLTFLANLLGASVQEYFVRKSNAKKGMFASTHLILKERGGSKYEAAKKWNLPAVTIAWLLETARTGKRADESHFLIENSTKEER
In short: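 Untagged BRCT4/5 was prepared by overnight PreScission cleavage of the GST fusion at 4 °C, then anion exchange at pH 7.0, glutathione-bead removal of GST, and gel filtration. Read-out was ex 485/em 538 nm; KD was curve-fitted and averaged over ≥3 measurements.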

[5] = target: T1, GST-human TopBP1 BRCT5 (641-746), wild type (human, UniProt Q92547 641-746); assay: fluorescence polarisation
T1 sequence (Q92547 641-746): as the sequence (Q92547 641-746) above

[6] = target: human TopBP1 BRCT4/5 (549-746), untagged (human, UniProt Q92547 549-746); assay: fluorescence polarisation
Sequence of human TopBP1 BRCT4/5 (549-746), untagged (Q92547 549-746): as the sequence (Q92547 549-746) above

[7] = target: GST-human TopBP1 BRCT4/5 (549-746) (human, UniProt Q92547 549-746); assay: fluorescence polarisation
Sequence of GST-human TopBP1 BRCT4/5 (549-746) (Q92547 549-746): as above

[8] = target: T2, mouse TopBP1 BRCT4/5 (553-749), untagged (mouse, UniProt Q6ZQF0 553-749); assay: fluorescence polarisation
T2 sequence (looked up): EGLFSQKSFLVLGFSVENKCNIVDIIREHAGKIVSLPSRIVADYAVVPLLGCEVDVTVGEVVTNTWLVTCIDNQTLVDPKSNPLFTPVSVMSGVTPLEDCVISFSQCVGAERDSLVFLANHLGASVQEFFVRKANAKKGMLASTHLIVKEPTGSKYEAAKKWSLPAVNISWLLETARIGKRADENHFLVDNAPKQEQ

[9] = target: GST-human TopBP1 BRCT5 S654A (human, UniProt Q92547 641-746, S654A); assay: fluorescence polarisation
Sequence of GST-human TopBP1 BRCT5 S654A (Q92547 641-746 S654A): as the sequence (Q92547 641-746) above, with S14A counted along it

[10] = target: GST-human TopBP1 BRCT5 K704A (human, UniProt Q92547 641-746, K704A); assay: fluorescence polarisation
Sequence of GST-human TopBP1 BRCT5 K704A (Q92547 641-746 K704A): as the sequence (Q92547 641-746) above, with K64A counted along it

[11] = target: GST-human TopBP1 BRCT5 R681E/K682E (human, UniProt Q92547 641-746, R681E | K682E); assay: fluorescence polarisation
Sequence of GST-human TopBP1 BRCT5 R681E/K682E (Q92547 641-746 R681E/K682E): as the sequence (Q92547 641-746) above, with R41E, K42E counted along it

[12] = target: GST-human TopBP1 BRCT5 K686E/K687E (human, UniProt Q92547 641-746, K686E | K687E); assay: fluorescence polarisation
Sequence of GST-human TopBP1 BRCT5 K686E/K687E (Q92547 641-746 K686E/K687E): as the sequence (Q92547 641-746) above, with K46E, K47E counted along it

[13] = target: GST-human TopBP1 BRCT5 A707K (human, UniProt Q92547 641-746, A707K); assay: fluorescence polarisation
Sequence of GST-human TopBP1 BRCT5 A707K (Q92547 641-746 A707K): as the sequence (Q92547 641-746) above, with A67K counted along it

[14] = target: GST-human TopBP1 BRCT5 A707D (human, UniProt Q92547 641-746, A707D); assay: fluorescence polarisation
Sequence of GST-human TopBP1 BRCT5 A707D (Q92547 641-746 A707D): as the sequence (Q92547 641-746) above, with A67D counted along it

[15] = target: GST-human TopBP1 BRCT5 M689A (human, UniProt Q92547 641-746, M689A); assay: fluorescence polarisation
Sequence of GST-human TopBP1 BRCT5 M689A (Q92547 641-746 M689A): as the sequence (Q92547 641-746) above, with M49A counted along it

[16] = target: GST-human TopBP1 BRCT5 Y678A (human, UniProt Q92547 641-746, Y678A); assay: fluorescence polarisation
Sequence of GST-human TopBP1 BRCT5 Y678A (Q92547 641-746 Y678A): as the sequence (Q92547 641-746) above, with Y38A counted along it

[17] = target: T1, GST-human TopBP1 BRCT5 (641-746), wild …; assay: fluorescence polarisation; remark: listed apart in the source
[18] = target: T1, GST-human TopBP1 BRCT5 (641-746), wild …; assay: fluorescence polarisation; remark: listed apart in the source

CC[C@H](C)[C@H](NC(=O)[C@H](Cc1ccccc1)NC(=O)CNC(=S)Nc1ccc2c(c1)C(=O)OC21c2ccc(O)cc2Oc2cc(O)ccc21)C(=O)N[C@@H](CC(=O)O)C(=O)N[C@@H](COP(=O)(O)O)C(=O)N[C@@H](CC(=O)O)C(=O)N[C@H](C(=O)N[C@@H](CC(=O)O)C(=O)N[C@H](C(=O)N[C@@H](CCC(=O)O)C(=O)N[C@@H](CCC(=O)O)C(=O)N[C@@H](CCC(=O)O)C(N)=O)C(C)C)[C@@H](C)OP(=O)(O)O [MDC1, reference compound] ({FITC}-GFID[pS]D[pT]DVEEE-NH2)
Kd [1]: 15 ± 1 µM
Kd [2]: 15 ± 1 µM

BLM (Bloom syndrome, RecQ-like helicase) 297-309 (from UniProt P54132) λ phosphatase-treated pSer304 peptide
KD [3]: weaker; reference 2.6 ± 0.4

CC[C@H](C)[C@H](NC(=O)[C@@H](NC(=O)[C@H](CCC(=O)O)NC(=O)[C@H](CCC(=O)O)NC(=O)[C@@H]1CCCN1C(=O)[C@H](COP(=O)(O)O)NC(=O)[C@@H]1CCCN1C(=O)[C@@H]1CCCN1C(=O)[C@@H](NC(=O)[C@H](Cc1ccccc1)NC(=O)[C@H](CC(=O)O)NC(=O)[C@@H](NC(=O)[C@H](CC(=O)O)NC(=S)Nc1ccc2c(c1)C(=O)OC21c2ccc(O)cc2Oc2cc(O)ccc21)[C@@H](C)O)C(C)C)[C@@H](C)CC)C(N)=O [pSer304] ({FITC}-DTDFVPP[pS]PEEII-NH2)
Kd [4]: 3 to 6 µM

CC[C@H](C)[C@H](NC(=O)[C@@H](NC(=O)[C@H](CCC(=O)O)NC(=O)[C@H](CCC(=O)O)NC(=O)[C@@H]1CCCN1C(=O)[C@H](CO)NC(=O)[C@@H]1CCCN1C(=O)[C@@H]1CCCN1C(=O)[C@@H](NC(=O)[C@H](Cc1ccccc1)NC(=O)[C@H](CC(=O)O)NC(=O)[C@@H](NC(=O)[C@H](CC(=O)O)NC(=S)Nc1ccc2c(c1)C(=O)OC21c2ccc(O)cc2Oc2cc(O)ccc21)[C@@H](C)O)C(C)C)[C@@H](C)CC)C(N)=O [Ser304] ({FITC}-DTDFVPPSPEEII-NH2)
Kd ([1]; KD, FP, BLM pSer304 peptide treated with λ phosphatase, 1 hour at 30 °C): ≥ 60 µM

CC(C)C[C@H](NC(=O)[C@H](CC(=O)O)NC(=O)[C@H](CCCCN)NC(=O)[C@H](COP(=O)(O)O)NC(=O)[C@@H](NC(=O)[C@H](CO)NC(=O)[C@H](CC(C)C)NC(=O)[C@@H](NC(=O)[C@H](CC(=O)O)NC(=O)[C@H](CCC(=O)O)NC(=O)[C@H](CCCCN)NC(=S)Nc1ccc2c(c1)C(=O)OC21c2ccc(O)cc2Oc2cc(O)ccc21)C(C)C)[C@@H](C)O)C(N)=O [pSer338] ({FITC}-KEDVLST[pS]KDL-NH2)
Kd [1]: ≥ 300 µM

{FITC}-DTDFVPP[pS]PEEII-NH2 [FITC-labelled BLM pSer304 peptide (FITC-DTDFVPPpSPEEII-NH2)]
Kd [5]: 3.9 ± 0.3 µM
Kd [6]: 3.2 ± 0.8 µM
Kd [7]: 6 ± 1 µM
Kd [8]: 6 ± 2 µM
Kd [9]: 33 ± 3 µM
Kd [10]: 42 ± 3 µM
Kd [11]: 45 ± 2 µM
Kd [12]: 36 ± 3 µM
Kd [13]: 70 ± 20 µM
Kd [14]: 320 ± 40 µM
Kd [15]: 53 ± 4 µM
Kd [16]: 18 ± 2 µM
Kd [17]: 2.6 µM and 3.7 µM

{FITC}-KEDVLST[pS]KDL-NH2 [FITC-labelled BLM pSer338 peptide (FITC-KEDVLSTpSKDL-NH2)]
Kd [5]: 285 ± 10 µM

{FITC}-DTDFVPPSPEEII-NH2 [Unphosphorylated Ser304 BLM peptide (FITC-DTDFVPPSPEEII-NH2)]
Kd [18]: 60 ± 10 µM
